hERG rescue: compounds protecting human hERG from proarrhythmic drug block. hit rate 0.51% among 310,000. Q12809. CHO-hERG, FluxOR thallium flux, dofetilide IC70 present. activation (rescue from dofetilide block), less the hit threshold, % at 10 µM;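 active = activation above the mean of controls blocked by dofetilide plus 5 SD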;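 note: thallium influx through hERG after potassium depolarization seen as dye fluorescence rise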
KCNQ1 pot: potentiators or activators of human KCNQ1 potassium channel | B-score at 10 µM | CHO-K1 KCNQ1, thallium flux FluxOR fluorescence; stronger effect = higher value | hit rate 0.35% among 310,000 | P51787;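 active = fluorescence ratio B-score, a plate-corrected score, at least three library SD, with initial intensity B-score within 5 SD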
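Assay system: stable KCNQ1 CHO-K1 line; medium: assay buffer, equal DMSO in all wells; timing: 90 min dye loading and 20 min compound exposure, both at room temperature; technique: kinetic FluxOR thallium fluorescence, 10-s 1-Hz baseline, 110-s post-stimulus read; read-out basis: B score of baseline-normalized fluorescence ratio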
KCNQ1 block: blocks the human KCNQ1 potassium channel. B-score at 10 µM. CHO-K1 KCNQ1, FluxOR thallium flux fluorescence; stronger effect = higher value. hit rate 1.3% among 310,000. P51787;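 active = compounds whose thallium flux B-score, printed positive for inhibition, exceeds three library SD while starting fluorescence stays within three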;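 note: channel opened by potassium depolarization with thallium stimulus after 20 min compound exposure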
KCNK9 block: inhibitors of human KCNK9 two-pore domain potassium channel; hit rate 1.2% among 310,000; B-score at 10 µM; Q9NPC2; HEK293 KCNK9, FluxOR thallium flux fluorescence; stronger effect = lower value;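 active = ratio B-score over 3 SD below the library mean, with starting fluorescence within 5 SD of its mean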;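 note: negative B-score means less thallium flux so channel inhibition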
Kir21 inh: Kir2.1 (mouse) channel inhibition | B-score at 10 µM | hit rate 0.85% among 310,000 | AID 1672 | P35561 | HEK293-Kir2.1, FluxOR thallium flux fluorescence; stronger effect = lower value;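 active = fluorescence ratio B-score at or below minus 3 SD of library scores, with starting-brightness B-score within 2 SD, cut at about -4.2 in these data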;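 note: channel flux triggered by added potassium and thallium sulfate stimulus; B-score of peak minus minimum fluorescence over baseline after thallium stimulus; more negative B-score means stronger Kir2.1 block with less thallium influx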
KCNK3 block: human KCNK3 channel inhibition, primary screen. O14649. CHO-KCNK3 thallium flux, FluxOR fluorescence; stronger effect = lower value. B-score at 10 µM. hit rate 0.84% among 340,000;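 active = B-score under library mean minus 4 SD, starting fluorescence ratio at most library mean plus 5 SD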;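 note: more negative B-score means stronger inhibition of thallium flux through KCNK3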
Target sequence (O14649 whole entry, looked up): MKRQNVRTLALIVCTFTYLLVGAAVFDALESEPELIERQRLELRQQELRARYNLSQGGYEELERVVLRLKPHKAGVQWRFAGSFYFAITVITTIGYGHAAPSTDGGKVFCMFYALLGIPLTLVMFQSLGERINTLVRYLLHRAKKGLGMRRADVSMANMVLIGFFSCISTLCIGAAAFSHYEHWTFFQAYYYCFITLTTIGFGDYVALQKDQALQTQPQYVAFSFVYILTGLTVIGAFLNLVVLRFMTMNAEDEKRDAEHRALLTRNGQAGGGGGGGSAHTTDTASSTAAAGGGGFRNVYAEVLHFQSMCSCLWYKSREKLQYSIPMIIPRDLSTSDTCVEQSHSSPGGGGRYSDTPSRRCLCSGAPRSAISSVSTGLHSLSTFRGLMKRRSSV
Numbers stand for hits; – = inactive; · = not tested or not shown. A selection: hits, their analogues and other compounds. The true share with any hit is near 3.7%.

SMILES	hERG rescue	KCNQ1 pot	KCNQ1 block	KCNK9 block	Kir21 inh	KCNK3 block
N/C(=N\OC(=O)c1cccc2ccccc12)c1cccc([N+](=O)[O-])c1	–	–	–	–	–	–
O=c1[nH]cc(-c2ccccc2)c(=O)[nH]1	–	12	–	–	–	–
C/C(=N\Nc1ncnc2sc(C)c(C)c12)c1ccccn1	–	–	11	–	–	–
CCOC(=O)c1c(NC(C)=O)sc2c(OCC(O)CNC(C)(C)C)c(Br)ccc12 (stereo unspecified)	–	–	–	–	-6.1	–
CCOC(=O)c1cc(C(=O)NN)c(C)nc1C	–	–	–	–	–	–
COc1cccc(C(NC(C)=O)c2ccc3cccnc3c2O)c1 (stereo unspecified)	–	–	–	–	–	–
Cc1ccc2nc(C)c3c(c2c1)N(c1ccc(F)cc1)CC3	–	–	–	–	-5.3	–
CC(=O)NC(c1ccccc1)c1nc2ccccc2[nH]1 (stereo unspecified)	–	–	–	–	–	-11
CCOc1ccc(/C=C2\SC(=S)N(CCC(=O)Nc3ccccc3C(=O)O)C2=O)cc1	–	–	–	–	–	–
O=C(Nc1cc(Cl)ccn1)C1(c2ccccc2)CC1(Cl)Cl (stereo unspecified)	–	–	–	–	–	–
CCN(CC(=O)Nc1ccccc1OC)C(=O)CN1C(=O)NC(C)(c2ccc3ccccc3c2)C1=O (stereo unspecified)	·	·	·	·	·	–
CCOc1ccccc1NC(=O)CN1CCC(C(=O)c2ccc(F)cc2)CC1	–	–	–	-7.07	–	–
Cc1cc(NC(=O)COC(=O)Cn2c(C)csc2=O)ccc1Br	–	–	6	–	–	–
Cc1cc(C)c(S(=O)(=O)NCc2ccc3c(c2)OCO3)cc1C	–	–	–	–	-4.3	–
O=C(COC(=O)C1CCC(=O)N1)Nc1ccc(Oc2ccccc2)cc1 (stereo unspecified)	33	–	–	–	–	–
C[C@H](CO)N1C[C@H](C)[C@@H](CN(C)S(=O)(=O)c2cn(C)cn2)Oc2ccc(NC(=O)Cc3ccccc3)cc2C1=O	·	·	·	·	·	–
Cc1c(C(C)(C)C)s/c(=N/S(=O)(=O)c2ccccc2)n1C	–	–	–	–	–	–
Cc1ccc(-c2csc(NC(=O)c3cccc(S(=O)(=O)N4CCN(C)CC4)c3)n2)cc1	–	–	–	–	–	–
COc1ccc(CNC(=O)c2csc(Cc3ccc(Cl)cc3)n2)cc1	–	–	–	–	-9	–
CCCCSCCCNC(=O)c1ccc(CS(=O)(=O)c2ccccc2OC)o1	–	–	–	–	–	–
CC[n+]1c(C=C2C=C(C)OC(C)=C2)sc2ccccc21	–	–	10	–	–	–
O=C([O-])c1ccccc1-[n+]1c(-c2ccccc2)cc(-c2ccccc2)cc1-c1ccccc1	–	–	–	–	-4.6	–
CCOc1ccc(C(=O)NCC(=O)NCCSc2ccc(Br)cc2)cc1OCC	·	·	·	·	·	-9.8
Cc1cccc(CCN=c2c([N+](=O)[O-])nn(-c3ccccc3)n2O)c1	–	–	–	–	-4.3	–
CCCNC(=O)c1ccccc1NC(=O)Cc1ccc(OC)c(S(=O)(=O)N2CCOCC2)c1	–	–	–	–	–	–
SMILES	hERG rescue	KCNQ1 pot	KCNQ1 block	KCNK9 block	Kir21 inh	KCNK3 block
CCOCCCNC(=O)C(c1ccc(Cl)cc1)N1CCC2(CC1)OCCO2 (stereo unspecified)	8.6	–	–	–	–	–
O=C(CSc1nccn1-c1ccccc1)NO	–	–	–	–	–	–
CCCOC1CCCN(Cc2nc(-c3cnccn3)no2)C1 (stereo unspecified)	–	–	–	–	–	–
CC(C)c1cc(Br)ccc1OCCCN1C(=O)NC(C)(C)C1=O	–	–	–	–	-6.8	–
Cc1cc(C)c(OCCNCc2ccccc2)c(C)c1	–	–	–	–	-5.01	–
COc1ccc(CNC(=O)c2[nH]c(C)c(C(C)=O)c2C)cc1	–	–	–	–	–	–

Source: PubChem BioAssay (Johns Hopkins Ion Channel Center)
